From ChEMBL document CHEMBL4017511, “Discovery of Fragment-Derived Small Molecules for in Vivo Inhibition of Ketohexokinase (KHK)” (J Med Chem, 2017)
Values after ≈ are worked out from the molar mass of the structure shown. Active and inactive are the calls of the source. The rule behind the calls is not given here.

How the values were obtained:
Ketohexokinase [1] = target: T1, Ketohexokinase (Homo sapiens, UniProt P50053); experiment: Binding affinity to full length recombinant human biotin-labeled KHK by SPR assay
T1 sequence (P50053 whole entry): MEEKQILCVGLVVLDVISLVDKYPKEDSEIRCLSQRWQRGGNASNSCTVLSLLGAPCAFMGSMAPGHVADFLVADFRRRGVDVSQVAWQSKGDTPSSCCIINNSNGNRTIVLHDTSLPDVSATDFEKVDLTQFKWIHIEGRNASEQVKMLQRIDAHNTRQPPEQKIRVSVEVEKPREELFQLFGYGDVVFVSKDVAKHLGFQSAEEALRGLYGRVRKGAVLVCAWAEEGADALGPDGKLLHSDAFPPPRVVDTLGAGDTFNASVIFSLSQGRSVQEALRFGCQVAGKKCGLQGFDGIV
How it was run: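 Full-length biotinylated KHK captured on a streptavidin sensor (7000-8000 RU). Run buffer was 50 mM HEPES pH 7.4, 150 mM NaCl, 0.01% P20, 500 µM TCEP, 3% DMSO at 25 °C. Eleven 2-fold concentrations from 300 µM top, stop-flow with 60 s association and ≥120 s dissociation. Data double-referenced and DMSO-corrected; KD by steady-state affinity fit, n=1.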

Ketohexokinase [2] = target: T1, Ketohexokinase; experiment: Inhibition of recombinant human N-terminal His-tagged KHK expressed in Escherichia coli BL21(DE3) using fructose as substrate incubated for 30 mins followed by ATP addition measured for 30 mins by pyruvate kinase-lactate dehydrogenase coupled enzyme assay
How it was run: (§1)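 Thrombin-cleaved (His-tag removed) human or rat KHK at 10 nM, preincubated 30 min at room temperature with compound (11-point series, 2.5% DMSO). Started with 0.2 mM ATP; NADH A340 read kinetically for 30 min. IC50 from nonlinear fit of percent inhibition; mean of replicates.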

[3] = target: T2, Ketohexokinase (Homo sapiens) (UniProt P50053); experiment: Inhibition of recombinant full length human His-tagged KHK expressed in Escherichia coli BL21(DE3) using at 240 uM by 1D NMR-STD spectroscopic method
T2 sequence (whole entry): T1 sequence (P50053 whole entry)
How it was run: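 Full-length His-tagged human KHK (tag retained) at 5 μM in 50 mM Tris-d, 100 mM NaCl, 2 mM TCEP-d, 5% glycerol-d, pH 7.5, 298 K. AMP-PMP at 240 μM served as positive control. Saturation-transfer difference NMR used 512 scans and 3 s Gaussian on/off-resonance saturation. Binding was called from positive difference signals, with ligands assigned against each fragment's 1D 1H reference spectrum.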

[4] = Half life in rat at 1 mg/kg, iv; assay type: ADME, organism-based; conditions: in vivo
How it was run: (§2)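 Rat PK following a 1 mg/kg intravenous dose; systemic clearance, volume of distribution and effective half-life derived from plasma exposure.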

[5] = Apparent clearance in human liver microsomes; assay type: ADME, microsome; conditions: read-out: CLH(app)
Cytochrome P450 2C8 = target: T3, Cytochrome P450 2C8 (Homo sapiens, UniProt P10632); experiment: Inhibition of human CYP2C8 at 3 uM; assay type: ADME
T3 sequence (P10632 whole entry): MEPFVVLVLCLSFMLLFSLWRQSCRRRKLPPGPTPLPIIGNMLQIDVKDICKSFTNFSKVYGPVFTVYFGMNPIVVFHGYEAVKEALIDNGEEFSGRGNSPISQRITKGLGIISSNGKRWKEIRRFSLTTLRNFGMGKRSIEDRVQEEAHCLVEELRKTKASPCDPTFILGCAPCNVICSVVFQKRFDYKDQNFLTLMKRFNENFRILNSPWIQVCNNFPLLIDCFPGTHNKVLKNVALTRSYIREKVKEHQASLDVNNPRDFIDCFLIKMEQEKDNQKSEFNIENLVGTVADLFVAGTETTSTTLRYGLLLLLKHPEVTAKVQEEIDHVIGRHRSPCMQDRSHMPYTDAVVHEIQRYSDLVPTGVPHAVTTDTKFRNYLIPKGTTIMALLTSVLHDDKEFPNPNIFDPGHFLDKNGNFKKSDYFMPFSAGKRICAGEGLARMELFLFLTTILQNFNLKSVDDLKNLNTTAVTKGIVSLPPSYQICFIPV

Ketohexokinase [6] = target: T1, Ketohexokinase
Salmonella typhimurium = experiment: Genotoxicity in Salmonella typhimurium by Ames test; assay type: toxicity; conditions: salmonella enterica subsp. enterica serovar typhimurium
Cytochrome P450 3A4 = Cytochrome P450 3A4 (Homo sapiens, UniProt P08684); experiment: Inhibition of human CYP3A4 at 3 uM; assay type: ADME
[7] = Thermodynamic solubility of compound at pH 7.4; assay type: physicochemical; conditions: buffer, read-out: Therm_solubility
How it was run: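 Thermodynamic solubility determined at pH 7.4.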

HepG2 = experiment: Cytotoxicity against human HepG2 cells up to 300 uM after 72 hrs; assay type: cell-based; conditions: hepg2, 72 h
How it was run: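 HepG2 cells incubated with compound at concentrations up to 300 µM for 72 hours to assess toxicity.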

Rattus norvegicus [8] = experiment: In vivo inhibition of fructose metabolism in po dosed Sprague-Dawley rat assessed as increase in plasma fructose level administered for 1 hr followed by oral bolus fructose administration measured after 2 mins by LC/MS analysis; assay type: functional, organism-based
How it was run: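 Fasted (16 h) non-cannulated male Sprague Dawley rats were dosed orally with compound in a 0.5% methylcellulose nano-milled suspension. One hour later they received 2 g/kg oral fructose. Tail-vein K2EDTA plasma was methanol-extracted with 13C6-fructose internal standard and analysed by HILIC LC-MS/MS; n = 6-8.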

[9] = Fraction unbound in human plasma at 10 uM measured at 2 to 24 hrs by equilibrium dialysis method; assay type: ADME, cell-free
Rattus norvegicus [10] = experiment: Time required for plasma concentration to reach above in vitro rat KHK IC50 in rat at 150 mg/kg, po
How it was run: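 Rats dosed orally at 150 mg/kg as a nanocrystal suspension (1% polyvinylpyrrolidone / 0.025% sodium lauryl sulfate / 1% pluronic).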

[11] = Volume of distribution in rat at 1 mg/kg, iv; assay type: ADME, organism-based; conditions: in vivo; how it was run: as §2
Cytochrome P450 1A2 = target: T4, Cytochrome P450 1A2 (Homo sapiens, UniProt P05177); experiment: Inhibition of human CYP1A2 at 3 uM; assay type: ADME
T4 sequence (P05177 whole entry): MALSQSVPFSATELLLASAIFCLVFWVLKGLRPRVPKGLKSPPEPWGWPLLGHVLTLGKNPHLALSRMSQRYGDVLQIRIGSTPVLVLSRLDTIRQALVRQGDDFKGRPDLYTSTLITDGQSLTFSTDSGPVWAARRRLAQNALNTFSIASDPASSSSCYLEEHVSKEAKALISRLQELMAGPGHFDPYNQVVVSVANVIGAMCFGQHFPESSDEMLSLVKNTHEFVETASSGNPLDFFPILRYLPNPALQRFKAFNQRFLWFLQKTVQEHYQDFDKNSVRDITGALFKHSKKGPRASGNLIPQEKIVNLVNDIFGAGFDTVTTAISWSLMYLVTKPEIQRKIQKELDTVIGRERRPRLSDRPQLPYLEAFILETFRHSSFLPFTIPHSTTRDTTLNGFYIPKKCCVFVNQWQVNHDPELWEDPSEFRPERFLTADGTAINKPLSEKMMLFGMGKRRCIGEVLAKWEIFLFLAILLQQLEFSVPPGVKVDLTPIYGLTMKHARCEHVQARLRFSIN

Cytochrome P450 2D6 = Cytochrome P450 2D6 (Homo sapiens, UniProt P10635); experiment: Inhibition of human CYP2D6 at 3 uM; assay type: ADME
Cytochrome P450 2C19 = Cytochrome P450 2C19 (Homo sapiens, UniProt P33261); experiment: Inhibition of human CYP2C19 at 3 uM; assay type: ADME
Cytochrome P450 2C9 = Cytochrome P450 2C9 (Homo sapiens, UniProt P11712); experiment: Inhibition of human CYP2C9 at 3 uM; assay type: ADME
Ketohexokinase [12] = target: T1, Ketohexokinase; remark: listed apart in the source
Rattus norvegicus [13] = experiment: Oral bioavailability in rat at 5 mg/kg; assay type: ADME, organism-based; conditions: in vivo
Rattus norvegicus [14] = experiment: In vivo inhibition of KHK-C in po dosed Sprague-Dawley rat assessed as decrease in F1P levels in liver administered for 1 hr followed by bolus fructose administration measured 2 mins after iv infusion by LC/MS analysis; assay type: functional
How it was run: (§3)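 Male Sprague Dawley rats (~200 g, jugular-cannulated) were fasted 16 h and given oral compound as a 0.5% methylcellulose nano-milled suspension. After 1 h they received an i.v. fructose bolus of 500 mg/kg over 20 s, and were decapitated 2 min later. Liver and kidney F1P was quantified by ion-exchange LC/MS/MS against a 13C-xylitol internal standard. ED50 from a four-parameter fit; n = 7-8.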

[15] = target: Voltage-gated inwardly rectifying potassium channel KCNH2 (Homo sapiens, UniProt Q12809); experiment: Inhibition of human ERG
[16] = Octanol/water partition coefficient, log D of the compound at pH 7.4 by shake-flask method; assay type: physicochemical
How it was run: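 LogD measured by shake-flask octanol:water partition at pH 7.4.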

[17] = Apparent clearance in rat liver microsomes; assay type: ADME, microsome; conditions: read-out: CLH(app)
Rattus norvegicus [18] = experiment: In vivo inhibition of KHK-C in po dosed Sprague-Dawley rat assessed as decrease in F1P levels in kidney administered for 1 hr followed by bolus fructose administration measured 2 mins after iv infusion by LC/MS analysis; assay type: functional; how it was run: as §3
Rattus norvegicus [19] = experiment: AUClast in rat at 5 mg/kg, po; assay type: ADME, organism-based; parameters: dose 5 mg/kg, route oral, time 0 - last; conditions: in vivo
[20] = Apparent permeability in RRCK cells by LC-MS/MS analysis; assay type: ADME, cell-based, Canis lupus familiaris, MDCKII-LE; conditions: dog, MDCK
Ketohexokinase [21] = target: T5, Ketohexokinase (Rattus norvegicus, UniProt Q02974); experiment: Inhibition of recombinant rat N-terminal His-tagged KHK expressed in Escherichia coli BL21(DE3) using fructose as substrate incubated for 30 mins followed by ATP addition measured for 30 mins by pyruvate kinase-lactate dehydrogenase coupled enzyme assay; how it was run: as §1
T5 sequence (Q02974 whole entry): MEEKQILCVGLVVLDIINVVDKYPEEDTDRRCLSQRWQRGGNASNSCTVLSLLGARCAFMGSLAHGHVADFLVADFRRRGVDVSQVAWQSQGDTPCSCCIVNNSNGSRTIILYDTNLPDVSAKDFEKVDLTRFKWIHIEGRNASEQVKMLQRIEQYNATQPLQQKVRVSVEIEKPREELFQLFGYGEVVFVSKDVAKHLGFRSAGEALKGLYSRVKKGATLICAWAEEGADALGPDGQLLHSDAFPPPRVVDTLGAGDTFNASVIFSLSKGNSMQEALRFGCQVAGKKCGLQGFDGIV

[22] = Cmax in rat at 5 mg/kg; assay type: ADME, organism-based; parameters: dose 5 mg/kg; conditions: in vivo
[23] = Rattus norvegicus, Sprague-Dawley

Cytochrome P450 3A4, sequence (P08684 whole entry): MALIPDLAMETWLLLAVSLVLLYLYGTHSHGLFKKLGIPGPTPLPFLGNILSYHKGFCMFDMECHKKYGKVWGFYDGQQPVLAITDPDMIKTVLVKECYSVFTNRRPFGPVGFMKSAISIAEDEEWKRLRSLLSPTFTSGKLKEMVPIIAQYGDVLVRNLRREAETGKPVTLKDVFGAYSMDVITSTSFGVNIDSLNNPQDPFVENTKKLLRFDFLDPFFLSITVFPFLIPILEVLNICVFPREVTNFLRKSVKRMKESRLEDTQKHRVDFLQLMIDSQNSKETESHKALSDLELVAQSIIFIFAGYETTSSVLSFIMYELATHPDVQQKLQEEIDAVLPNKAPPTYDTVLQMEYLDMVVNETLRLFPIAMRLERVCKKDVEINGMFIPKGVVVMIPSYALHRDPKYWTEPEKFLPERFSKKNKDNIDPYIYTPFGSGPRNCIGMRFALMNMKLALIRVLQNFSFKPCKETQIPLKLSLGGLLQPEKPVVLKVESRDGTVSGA
Cytochrome P450 2C19, sequence (P33261 whole entry): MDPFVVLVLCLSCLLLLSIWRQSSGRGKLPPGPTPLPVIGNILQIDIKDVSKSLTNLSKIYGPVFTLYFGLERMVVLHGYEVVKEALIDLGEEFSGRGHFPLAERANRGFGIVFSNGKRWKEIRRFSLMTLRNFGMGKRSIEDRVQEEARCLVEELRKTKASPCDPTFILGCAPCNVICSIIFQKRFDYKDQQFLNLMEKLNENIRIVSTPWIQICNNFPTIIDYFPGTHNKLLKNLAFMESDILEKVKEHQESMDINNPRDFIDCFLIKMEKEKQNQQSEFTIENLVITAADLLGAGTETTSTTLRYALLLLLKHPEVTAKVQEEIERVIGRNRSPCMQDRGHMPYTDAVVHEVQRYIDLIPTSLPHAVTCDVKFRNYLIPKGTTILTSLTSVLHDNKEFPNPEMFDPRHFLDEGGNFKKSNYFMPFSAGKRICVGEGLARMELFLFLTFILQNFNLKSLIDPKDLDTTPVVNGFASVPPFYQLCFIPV
Cytochrome P450 2C9, sequence (P11712 whole entry): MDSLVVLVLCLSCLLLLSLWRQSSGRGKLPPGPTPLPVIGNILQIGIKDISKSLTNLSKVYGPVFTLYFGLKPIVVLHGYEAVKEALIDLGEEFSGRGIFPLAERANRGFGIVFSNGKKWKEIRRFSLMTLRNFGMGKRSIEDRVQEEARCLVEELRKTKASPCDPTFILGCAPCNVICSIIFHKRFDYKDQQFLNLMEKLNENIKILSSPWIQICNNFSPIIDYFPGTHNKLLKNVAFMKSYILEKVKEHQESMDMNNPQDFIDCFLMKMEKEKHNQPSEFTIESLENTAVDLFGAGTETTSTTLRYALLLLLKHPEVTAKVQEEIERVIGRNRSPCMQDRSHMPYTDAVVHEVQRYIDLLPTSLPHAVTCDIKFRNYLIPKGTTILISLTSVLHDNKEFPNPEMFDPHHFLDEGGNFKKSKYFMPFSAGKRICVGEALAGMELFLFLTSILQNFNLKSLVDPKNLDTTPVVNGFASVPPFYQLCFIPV
Cytochrome P450 2D6, sequence (P10635 whole entry): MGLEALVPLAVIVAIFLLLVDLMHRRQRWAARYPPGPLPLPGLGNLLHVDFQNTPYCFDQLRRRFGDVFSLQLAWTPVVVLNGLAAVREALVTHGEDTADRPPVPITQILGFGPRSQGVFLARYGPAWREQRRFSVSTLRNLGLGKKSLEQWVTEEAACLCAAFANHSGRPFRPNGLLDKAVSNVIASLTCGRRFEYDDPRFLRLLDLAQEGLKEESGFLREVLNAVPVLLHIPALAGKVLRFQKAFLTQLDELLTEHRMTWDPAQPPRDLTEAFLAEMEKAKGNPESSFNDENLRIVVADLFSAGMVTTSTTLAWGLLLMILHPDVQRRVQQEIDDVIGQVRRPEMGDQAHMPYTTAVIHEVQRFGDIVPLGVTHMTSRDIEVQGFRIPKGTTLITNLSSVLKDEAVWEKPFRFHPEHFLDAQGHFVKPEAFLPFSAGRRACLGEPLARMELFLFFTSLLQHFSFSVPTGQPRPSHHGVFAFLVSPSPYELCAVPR
Voltage-gated inwardly rectifying potassium channel KCNH2, sequence (Q12809 whole entry): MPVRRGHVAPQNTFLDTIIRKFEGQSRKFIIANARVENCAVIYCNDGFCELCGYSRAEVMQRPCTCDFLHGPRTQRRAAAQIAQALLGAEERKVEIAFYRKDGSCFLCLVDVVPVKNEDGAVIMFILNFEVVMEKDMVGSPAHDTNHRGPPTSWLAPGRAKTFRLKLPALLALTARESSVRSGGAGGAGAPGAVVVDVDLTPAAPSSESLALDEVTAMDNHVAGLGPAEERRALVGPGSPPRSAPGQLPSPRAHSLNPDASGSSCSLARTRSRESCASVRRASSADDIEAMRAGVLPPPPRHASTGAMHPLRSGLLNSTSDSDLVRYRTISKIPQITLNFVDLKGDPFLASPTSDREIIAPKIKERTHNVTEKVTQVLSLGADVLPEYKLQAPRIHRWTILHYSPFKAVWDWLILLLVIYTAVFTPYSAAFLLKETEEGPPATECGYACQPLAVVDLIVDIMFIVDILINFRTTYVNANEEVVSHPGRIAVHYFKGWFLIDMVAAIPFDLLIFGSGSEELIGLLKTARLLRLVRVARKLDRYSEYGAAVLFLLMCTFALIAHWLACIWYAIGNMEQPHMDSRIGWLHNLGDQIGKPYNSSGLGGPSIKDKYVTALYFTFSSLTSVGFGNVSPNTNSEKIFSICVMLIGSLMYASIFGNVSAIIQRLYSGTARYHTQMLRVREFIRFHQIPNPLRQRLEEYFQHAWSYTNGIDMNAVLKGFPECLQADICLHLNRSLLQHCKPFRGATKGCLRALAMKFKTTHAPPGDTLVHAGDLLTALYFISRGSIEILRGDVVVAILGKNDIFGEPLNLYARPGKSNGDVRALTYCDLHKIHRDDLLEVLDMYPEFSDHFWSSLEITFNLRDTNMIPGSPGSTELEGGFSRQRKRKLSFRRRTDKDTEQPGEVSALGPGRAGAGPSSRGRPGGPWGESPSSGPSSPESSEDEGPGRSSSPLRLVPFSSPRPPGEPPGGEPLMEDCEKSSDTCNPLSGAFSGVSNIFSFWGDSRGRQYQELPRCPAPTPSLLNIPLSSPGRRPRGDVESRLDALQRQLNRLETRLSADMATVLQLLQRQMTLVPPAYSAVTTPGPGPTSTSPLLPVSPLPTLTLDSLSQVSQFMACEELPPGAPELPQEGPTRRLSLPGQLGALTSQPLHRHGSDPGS

With `Oc1nc2ccccc2nc1C(F)(F)F` the Kd (Ketohexokinase [1]) was 44 µM, the IC50 (Ketohexokinase [2]; read-out: IC50) was 100 µM and the inhibition [3] was “Active”.
With `C[C@]1(O)CCN(c2nc(N3C[C@H](O)[C@@H](O)C3)cc(C(F)(F)F)c2C#N)C1` the half-life [4] was 1.2 h, the microsomal CLint [5] was less than 8 µL/min/mg and the “inhibition (INH)” value (Cytochrome P450 2C8) was “Not Active”. The IC50 (Ketohexokinase [6]) was 0.39 µM, the Activity (Salmonella typhimurium) was “Non-Toxic” and the “inhibition (INH)” value (Cytochrome P450 3A4) was “Not Active”. The solubility thermodynamic [7] was 503 µM (≈ 187 µg/mL), the Activity (HepG2) was “Non-Toxic” and the inhibition (Rattus norvegicus [8]) was “Dose-dependent effect”. It also gave a fraction unbound at 10 µM [9] of 0.13, a Time (Rattus norvegicus [10]) of 14 h and a Vd [11] of 1.38 L/kg. For the same compound, the “inhibition (INH)” value (Cytochrome P450 1A2) was “Not Active”, the “inhibition (INH)” value (Cytochrome P450 2D6) was “Not Active” and the “inhibition (INH)” value (Cytochrome P450 2C19) was “Not Active”. The “inhibition (INH)” value (Cytochrome P450 2C9) was “Not Active”, the IC50 (Ketohexokinase [12]) was 0.316 µM and the F (Rattus norvegicus [13]) was 45%. The inhibition (Rattus norvegicus [14]) was “Dose-dependent effect”, the pED50 (Rattus norvegicus [14]) was 1.48 and the ED50 (Rattus norvegicus [14]; [23]) was 30 mg/kg. The “inhibition (INH)” value [15] was “Not Active”, the logD [16] was 2.2 and the microsomal CLint [17] was less than 8 µL/min/mg. The inhibition (Rattus norvegicus [18]) was “Dose-dependent effect”, the pED50 (Rattus norvegicus [18]) was 1.2 and the ED50 (Rattus norvegicus [18]; [23]) was 15.7 mg/kg. The AUClast (Rattus norvegicus [19]) was 14500 ng·h/mL, the Papp [20] was 3.5 ×10⁻⁶ cm/s and the IC50 (Ketohexokinase [21]; read-out: IC50) was 0.34 µM. The IC50 (Ketohexokinase [21]; read-out: pIC50 (converted)) was 0.501 µM and the Cmax [22] was 2940 ng/mL.
In the case of `Cc1cc(C)c(C#N)c(N2CCOCC2)n1`, the Kd (Ketohexokinase [1]) is reported as 62 µM, the IC50 (Ketohexokinase [2]; read-out: IC50) is reported as 319 µM and the inhibition [3] is reported as “Active”.
Compound `C[C@@]1(O)CCN(c2c(C#N)c(C(F)(F)F)nc3cc[nH]c23)C1` has a microsomal CLint [5] of less than 8 µL/min/mg, an IC50 (Ketohexokinase [2]; read-out: IC50) of 24.2 µM and a logD [16] of 2.1.
`Cc1c[nH]c2ncnc(N3CCC[C@@H](CO)C3)c12` showed a Kd (Ketohexokinase [1]) of 20 µM, an IC50 (Ketohexokinase [2]; read-out: IC50) of 118 µM and an IC50 (Ketohexokinase [2]; read-out: pIC50 (converted)) of 120 µM. For the same compound, the inhibition [3] was “Active”.
